Data from publication PMC10798254 (Indian Journal of Nuclear Medicine : IJNM : The Official …, 2023).
Blank lines part the entries; values can stand above or below the molecule they belong to.

Experiments:
B16F10 cells = test: Cell binding; type: cell-based; settings: plateau after 30 minutes
melanoma tumor (B16F10) = test: In-vivo biodistribution; parameters: species or system C57BL6 mice; settings: mouse
amyloid-beta (Aβ42) = amyloid-beta (Aβ42) (Homo sapiens, UniProt P05067); test: Binding to synthetic Aβ42 peptide and molecular modeling; settings: compared to monomeric counterparts
Sequence of amyloid-beta (Aβ42) (P05067 672-713): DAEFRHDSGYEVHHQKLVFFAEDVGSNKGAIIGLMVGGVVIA

[1] = Biodistribution and dosimetry of 177Lu-DOTA-rituximab; type: in vivo, patients
Summary of the method: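 22 patients received a diagnostic administration, mean 288.6 MBq. Blood clearance, organ residence times and effective half-life were derived. Whole-body and organ (liver, spleen, kidneys, bone marrow) absorbed doses were expressed per MBq using OLINDA/EXM v2.1.1.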

[2] = system: mCRPC with liver metastases; test: [177Lu]Lu-PSMA-617 in mCRPC with liver metastases; type: in vivo, patients
[3] = In-vitro stability of 99mTc-glibenclamide; type: physicochemical; settings: solution in PEG 400, ethanol, DMSO stored at 2-8 C, without lyophilization
carcinoma prostate = test: Detection of metastatic disease in carcinoma prostate, PET-CT; type: in vivo, patients; settings: for detection rate, lymph nodes: 50 patients, head-to-head; for detection rate, skeletal metastases / detection rate, soft tissue metastases: in vivo
HeLa xenograft = test: In-vivo biodistribution; parameters: species or system SCID mice; settings: mouse
HeLa cells (PDL-1) = test: Cell binding; type: cell-based, human; settings: plateau after 30 minutes
medullary thyroid cancer = test: 131I-mIBG therapy of medullary thyroid cancer; type: in vivo, patients
Summary of the method: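 131I-mIBG given as dose-adjusted intravenous infusions in 100 ml 0.9% sodium chloride by syringe pump over 3 hours, at 30.5 to 120 mCi per dose. Twenty-three therapy doses in total, 1–4 per patient.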

[4] = system: metastatic pheochromocytoma and paraganglioma; test: I-131 MIBG therapy of metastatic pheochromocytoma and paraganglioma; type: in vivo, patients
thyroid remnant = test: 131I remnant ablation in differentiated thyroid cancer; type: in vivo, patients
[5] = system: peripheral blood lymphocytes; test: Cytokinesis block micronuclei assay after therapeutic 131I; type: in vivo, patients
Summary of the method: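 Blood was drawn from 18 thyroid cancer patients before and 72 hrs after a single oral therapeutic 131I dose (5.7 ± 2.1 GBq). Nine healthy volunteers served as controls. Samples were run by standard cytokinesis-block micronucleus protocol, scoring MN, NBUDs and NBR per 1000 binucleate PBLs.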

[6] = system: papillary thyroid carcinoma; test: Empirical radioiodine therapy in papillary thyroid carcinoma; type: in vivo, patients; settings: of 100
Summary of the method: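 100 papillary thyroid carcinoma patients received 1–3 empirical radioiodine ablations and were followed from 6 months to 12 years. Histologies were classical, follicular, oncocytic, tall cell and microcarcinoma. Disease status was judged from serum thyroglobulin trend during follow-up.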

[7] = system: metastatic prostate cancer; test: 99mTc-PSMA SPECT/CT vs 68Ga-PSMA PET/CT lesion detection; type: in vivo, patients
Summary of the method: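 61 male patients with metastatic prostate cancer (mean age 67 ± 7.82 years) received i.v. 99mTc-PSMA, mean 12.82 ± 1.15 mCi. Anterior and posterior whole-body images were taken at 2.0 and 4.0 h on a dual-head gamma camera (matrix 256×1024, 12 cm/min). Lesion counts were compared against 68Ga-PSMA.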

Glioblastoma multiforme = test: [64Cu]CuCl2 PET in glioblastoma multiforme; type: in vivo, patients
[8] = system: estrogen receptor-positive (ER+) tumors; test: Tumor localization of 99mTc-; type: in vivo
CXCR4 receptors [9] = target: T1, CXCR4 receptors (Homo sapiens, UniProt P61073); type: in vivo, patients
T1 sequence (P61073 whole entry): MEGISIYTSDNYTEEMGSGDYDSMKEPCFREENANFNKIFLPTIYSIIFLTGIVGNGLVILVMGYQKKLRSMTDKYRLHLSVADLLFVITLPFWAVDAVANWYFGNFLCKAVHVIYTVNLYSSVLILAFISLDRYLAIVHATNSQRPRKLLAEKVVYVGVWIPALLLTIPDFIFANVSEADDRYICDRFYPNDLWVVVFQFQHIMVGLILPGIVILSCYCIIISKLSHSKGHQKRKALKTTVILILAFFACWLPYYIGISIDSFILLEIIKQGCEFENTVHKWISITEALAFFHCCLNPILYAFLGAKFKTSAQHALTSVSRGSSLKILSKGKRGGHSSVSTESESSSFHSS

RGD binding integrins = type: in vivo, patients
CXCR4 receptors [10] = target: T1, CXCR4 receptors; parameters: species or system patients; settings: in vivo
[11] = Stability of 68Ga-FAPI till 4 hrs by ITLC; type: physicochemical
[12] = RCP of 68Ga-FAPI over time by TLC and HPLC; type: physicochemical
Summary of the method: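 Radiolabelled yield and RCP of the product were assessed by gradient HPLC and by TLC, using 0.1M sodium citrate and 50% acetonitrile as solvents. Physical appearance, pH and colour were also checked.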

U87 = settings: temozolomide sensitive line; stated in methods, ref not given; cited from earlier work
LN18 = settings: temozolomide resistant line; stated in methods, ref not given; cited from earlier work
QG56 (wild-type EGFR) = test: Methylene blue IC50 assay; type: cell-based; settings: Homo sapiens, QG-56
NCI-H3255 = test: Methylene blue IC50 assay; type: cell-based; settings: Homo sapiens
NCI-H1975 = test: Methylene blue IC50 assay; type: cell-based; settings: Homo sapiens
HCC827 = test: Methylene blue IC50 assay; type: cell-based; settings: Homo sapiens
BIRADS-V breast lesions = test: 99mTc-MDM scintimammography; type: in vivo, patients
Summary of the method: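 For labelling, 15–20 mCi sodium pertechnetate was added to the kit vial and made up to 1.5 ml with 0.9% NaCl. It was incubated 15–20 min, then 0.22 µm filtered. 15–20 mCi was injected i.v. under the gamma camera. Spot views (anterior/posterior and lateral prone) were taken at 10, 60 and 180 min, and uptake mean and SD calculated at each time.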

kidney = test: Effect of probenecid on renal uptake of 68Ga-DOTATATE and 68Ga-PSMA11; type: in vivo, Wistar rats; settings: control versus experimental groups

Molecule: [^90Y]Y-CHX-A”-DTPA-Bevacizumab
binding in cells (B16F10 cells): Approximately 32 ± 3%
accumulation in tumor (melanoma tumor (B16F10)): 8.2 ± 2.7 % ID/g

Molecule: CN(CCOc1ccc(C(=O)/C=C/c2ccc(N(C)C)cc2)cc1)CCOc1ccc(C(=O)/C=C/c2ccc(N(C)C)cc2)cc1 [¹¹C-(Chal)2DEA-Me, (2E,2′E)-1,1′-((((methylazanediyl)bis(ethane-2,1-diyl))bis(oxy))bis(4,1-phenylene))bis(3-(4-(dimethylamino)phenyl)prop-2-en-1-one)]
binding affinity (amyloid-beta (Aβ42)): superior binding affinity compared to monomeric counterparts

Molecule: ^177Lu-DOTA-rituximab
effective half-life ([1]; 22 patients): 104.5 ± 22 h
mean WB radiation absorbed dose ([1]; OLINDA/EXM): 0.208 ± 0.03 mGy/MBq
mean WB effective dose ([1]; in vivo): 0.196 ± 0.05 mGy/MBq
mean radiation absorbed dose, bone marrow ([1]; in vivo): 0.136 ± 0.02
mean radiation absorbed dose, kidneys ([1]; in vivo): 1.01 ± 0.42 mGy/MBq
mean radiation absorbed dose, liver ([1]; in vivo): 0.613 ± 0.21 mGy/MBq
mean radiation absorbed dose, spleen ([1]; in vivo): 1.68 ± 2 mGy/MBq

Molecule: [^177Lu]Lu-PSMA-617
Grade 3 anemia ([2]; 2/18 patients): 11.1%
ORR ([2]; 4/14 patients): 28.6%
best PSA-RR (PSA decline of ≥50%) ([2]; 4/16 patients, median cumulative 11.1 GBq over 1-7 cycles): 25%
median OS ([2]; 95% CI: 11.5-14.5): 13.0 months

period for which solubilized drug solution was labeled efficiently [3]: 2 months
Molecule: COc1ccc(Cl)cc1C(=O)NCCc1ccc(S(=O)(=O)NC(=O)NC2CCCCC2)cc1 [GBD, Glibenclamide]

Molecule: O=C([O-])CN(CCN(CC(=O)[O-])Cc1cc(CCC(=O)NCCCCCC(=O)NCCCC[C@H](NC(=O)N[C@@H](CCC(=O)O)C(=O)O)C(=O)O)ccc1[O-])Cc1cc(CCC(=O)O)ccc1[O-].[68Ga+3].[OH3+] [^68Ga-PSMA-11]
detection rate, lymph nodes (carcinoma prostate): 99%
detection rate, skeletal metastases (carcinoma prostate): 99%
detection rate, soft tissue metastases (carcinoma prostate): 85.4%

Molecule: [^90Y]Y-CHX-A”-DTPA-Atezolizumab
retention in the tumor (HeLa xenograft): 5.2 ± 2.5 % ID/gm
binding with cells (HeLa cells (PDL-1)): ~ 18 ± 3.5%

Molecule: N=C(N)NCc1cccc([131I])c1 [I-131 MIBG, Metaiodobenzylguanidine]
calcitonin levels remained stable (medullary thyroid cancer; 30.5 to 120 mCi per dose, 1-4 doses): 8/13
calcitonin levels progressed (medullary thyroid cancer; in vivo): 5/13
regression on repeat mIBG scans (medullary thyroid cancer; in vivo): 3/12
side effects (medullary thyroid cancer; in vivo): no reported side effects
immediate side effect post therapy ([4]; 20 patients): only one patient experienced severe vomiting
patients with symptomatic relief ([4]; in vivo): 70%
progressive disease ([4]; in vivo): 9/20
partial response ([4]; ~100mCi i.v. per therapy): 11/20

Molecule: [131IH] [radioiodine]
successful remnant ablation (thyroid remnant; baseline S Tg <12.3): 84.1%
successful remnant ablation (thyroid remnant; baseline S Tg more than 12.3): 21.2%
patients with successful ablation in a single dose (thyroid remnant; of 383, 70.3 ± 33.6 mCi): 251 patients
NBUDS /1000 BN PBLs post exposure ([5]; 72 hrs after 5.7 ± 2.1 GBq, Pre 7.4 ± 5.3, n = 18): 11.9 ± 7.2
NBR /1000 BN PBLs post exposure ([5]; 72 hrs after exposure, Pre 5.7 ± 4.4): 14.4 ± 8.1
progression post empirical therapy [6]: Fifty-two
regression of disease (decreasing serum thyroglobulin) [6]: 38 patients

Molecule: O=C([O-])CN(CCN(CC(=O)[O-])Cc1cc(CCC(=O)NCCCCCC(=O)NCCCC[C@H](NC(=O)N[C@@H](CCC(=O)O)C(=O)O)C(=O)O)ccc1[O-])Cc1cc(CCC(=O)O)ccc1[O-].[68Ga+3].[OH3+] [^68Ga-PSMA]
pelvic lesions detected ([7]; 61 patients): 341 lesions
extra pelvic distant metastatic lesions detected ([7]; in vivo): 237 lesions
total lesions detected ([7]; in vivo): 578 lesions

SUVmax (Glioblastoma multiforme; first imaging, 2 patients): 1.12
Molecule: [64Cu+2].[Cl-].[Cl-] [^64CuCl2, 64-copper chloride]
tolerability (Glioblastoma multiforme; in vivo): well-tolerated
detection rate, lymph nodes (carcinoma prostate): 79%
detection rate, skeletal metastases (carcinoma prostate): 77.3%
detection rate, soft tissue metastases (carcinoma prostate): 80.6%

T/M ratio ([8]; at 2.0 hours): 1.11 ± 0.34
increase in tumor localization ([8]; in vivo): fivefold
Molecule: CC12CCC3c4ccc(O)cc4CCC3C1CCC2(O)c1cn(CCNC(=O)CN(CCN(CCN(CC(=O)O)CC(=O)NCCn2cc(C3(O)CCC4C5CCc6cc(O)ccc6C5CCC43C)nn2)CC(=O)O)CC(=O)O)nn1 (stereo not drawn) [^99mTc[(EST)2DT], 5,8-bis(carboxymethyl)-13-(4-(3,17-dihydroxy-13-methyl-7,8,9,11,12,13,14,15,16,17-decahydro-6H-cyclopenta[α]phenanthren-17-yl)-1H-1,2,3-triazol-1-yl)-2-(2-(2-(4-(3,17-dihydroxy-13-methyl-7,8,9,11,12,13,14,15,16,17-decahydro-6H-cyclopenta[α]phenanthren-17-yl)-1H-1,2,3-triazol-1-yl)ethylamino)-2-oxoethyl)-10-oxo-2,5,8,11-tetraazatridecane-1-carboxylic acid, metal not drawn]

increase in mean SUVmax, PD (CXCR4 receptors [9]; n = 3): 9.8%
percent decrease in mean SUVmax, VGPR (CXCR4 receptors [9]; n = 6): 68.8%
percent decrease in mean SUVmax, CR (CXCR4 receptors [9]; n = 9): 78.6%
percent decrease in mean SUVmax, PR (CXCR4 receptors [9]; n = 12): 43.3%
overall sensitivity (RGD binding integrins; in vivo): 92.86%
overall specificity (RGD binding integrins; in vivo): 100%
skeletal metastatic lesions seen (RGD binding integrins; of 23): 78.26%
patients positive for the disease (RGD binding integrins; of 30): 86.66%
soft tissue lesions seen (RGD binding integrins; of 47): 100%
lung lesions seen (RGD binding integrins; of 130): 90%
lesions with uptake (RGD binding integrins; of 200 lesions): 91%
lesions with increased tracer uptake (CXCR4 receptors [10]): 55 lesions
Molecule: ^18F-FDG

stability (RCP) at 4 hrs [11]: 96.31%
RCP by TLC ([12]; 0.1M Na citrate, 30 min): 98.84±0.7%
RCP by TLC ([12]; 0.1M Na citrate, 1 h): 98.27±0.81%
RCP by TLC ([12]; 0.1M Na citrate, 2 h): 97.18±1.5%
RCP by TLC ([12]; 50% acetonitrile, 30 min): 98.24±0.86%
RCP by TLC ([12]; 50% acetonitrile, 1 h): 97.84±0.98%
RCP by TLC ([12]; 50% acetonitrile, 2 h): 96.89±1.1%
RCP by HPLC ([12]; 30 min): 100%
RCP by HPLC ([12]; 1 h): 100%
RCP by HPLC ([12]; 2 h): 100%
Molecule: N#C[C@@H]1CC(F)(F)CN1C(=O)CNC(=O)c1ccnc2ccc(OCCCN3CCN(C(=O)CN4CCN(CC(=O)[O-])CCN(CC(=O)[O-])CCN(CC(=O)[O-])CC4)CC3)cc12.[68Ga+3] [68Ga-DOTA-FAPI04]

Molecule: Cn1nnc2c(C(N)=O)ncn2c1=O [temozolomide]
IC50 (U87): 10000 to 100000 nM
IC50 (LN18): 400000 to 500000 nM

IC50 (QG56 (wild-type EGFR)): 1800 nM
IC50 (HCC827): 2 nM
Molecule: C=CC(=O)Nc1cc(Nc2nccc(-c3cn(C)c4ccccc34)n2)c(OC)cc1N(C)CCN(C)C [Osimietinib, Osimertinib]

mean Tu:Bkg ratio (BIRADS-V breast lesions; Prone Lateral, 10min): 1.89 ± 0.578
mean Tu:Bkg ratio (BIRADS-V breast lesions; Prone Lateral, 1hr): 1.95 ± 0.717
mean Tu:Bkg ratio (BIRADS-V breast lesions; Prone Lateral, 3hrs): 2.059 ± 0.728
mean Tu:Bkg ratio (BIRADS-V breast lesions; anterior view, 10min): 2.606 ± 0.601
mean Tu:Bkg ratio (BIRADS-V breast lesions; anterior view, 3hrs): 3.04 ± 1.114
Molecule: DTPA-bis-methionine [^99mTc-MDM]

change in kidney excretion pattern (kidney): no significant change
Molecule: CCCN(CCC)S(=O)(=O)c1ccc(C(=O)O)cc1 [probenecid, Probenecid]

Molecule: [^177Lu]Lu-DOTA-Bevacizumab
binding in cells (B16F10 cells): Approximately 32 ± 3%
accumulation in tumor (melanoma tumor (B16F10)): 8.2 ± 2.7 % ID/g
